Calls of active or inactive are those of the source. The rule behind the calls is not given here.
How the values were obtained:
U-937 = assay: Antiproliferative activity against human U937 cells after 48 hrs by cell titer-glo assay; assay type: functional, cell-based; settings: U-937, 48 h
In short: (§1)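 Cells kept in RPMI-1640 with 10% FBS at 37 °C, 5% CO2. 10^4 suspension cells were plated immediately before dosing. Compounds were added at 0.1–100 µM, final 1% DMSO, with DMSO vehicle control, and incubated 48 h. CellTiter-Glo luminescence was read. EC50 is the dose reducing luminescence to 50% of untreated cultures.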

SK-BR-3 = assay: Antiproliferative activity against human SK-BR-3 cells after 48 hrs by cell titer-glo assay; assay type: functional, cell-based; settings: SK-BR-3, 48 h
HT-29 = assay: Antiproliferative activity against human HT-29 cells after 48 hrs by cell titer-glo assay; assay type: functional, cell-based; settings: HT-29, 48 h
[1] = molecular target: Histone deacetylase 1 (Homo sapiens) (UniProt Q13547); assay: Inhibition of recombinant FLAG-tagged HDAC1 assessed as [3H]acetic acid release preincubated for 30 mins measured after 2 hrs by scintillation counting
In short: (§2)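 FLAG-tagged HDAC1 or HDAC6 was immunopurified from stably expressing cell lines and washed in HDAC buffer (10 mM Tris-HCl pH 8.0, 10 mM NaCl, 10% glycerol). Enzyme was preincubated with inhibitor (1 µM) for 30 min at 4 °C, then given 20 000 cpm [3H]peracetylated H4 peptide for 2 h at 37 °C. The reaction was stopped with acetic acid/HCl, extracted into ethyl acetate, and released [3H]acetate counted by scintillation.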

[2] = molecular target: T1, Protein deacetylase HDAC6 (Homo sapiens) (UniProt Q9UBN7); assay: Inhibition of recombinant FLAG-tagged HDAC6 assessed as [3H]acetic acid release preincubated for 30 mins measured after 2 hrs by scintillation counting; in short: as §2
T1 sequence (whole entry): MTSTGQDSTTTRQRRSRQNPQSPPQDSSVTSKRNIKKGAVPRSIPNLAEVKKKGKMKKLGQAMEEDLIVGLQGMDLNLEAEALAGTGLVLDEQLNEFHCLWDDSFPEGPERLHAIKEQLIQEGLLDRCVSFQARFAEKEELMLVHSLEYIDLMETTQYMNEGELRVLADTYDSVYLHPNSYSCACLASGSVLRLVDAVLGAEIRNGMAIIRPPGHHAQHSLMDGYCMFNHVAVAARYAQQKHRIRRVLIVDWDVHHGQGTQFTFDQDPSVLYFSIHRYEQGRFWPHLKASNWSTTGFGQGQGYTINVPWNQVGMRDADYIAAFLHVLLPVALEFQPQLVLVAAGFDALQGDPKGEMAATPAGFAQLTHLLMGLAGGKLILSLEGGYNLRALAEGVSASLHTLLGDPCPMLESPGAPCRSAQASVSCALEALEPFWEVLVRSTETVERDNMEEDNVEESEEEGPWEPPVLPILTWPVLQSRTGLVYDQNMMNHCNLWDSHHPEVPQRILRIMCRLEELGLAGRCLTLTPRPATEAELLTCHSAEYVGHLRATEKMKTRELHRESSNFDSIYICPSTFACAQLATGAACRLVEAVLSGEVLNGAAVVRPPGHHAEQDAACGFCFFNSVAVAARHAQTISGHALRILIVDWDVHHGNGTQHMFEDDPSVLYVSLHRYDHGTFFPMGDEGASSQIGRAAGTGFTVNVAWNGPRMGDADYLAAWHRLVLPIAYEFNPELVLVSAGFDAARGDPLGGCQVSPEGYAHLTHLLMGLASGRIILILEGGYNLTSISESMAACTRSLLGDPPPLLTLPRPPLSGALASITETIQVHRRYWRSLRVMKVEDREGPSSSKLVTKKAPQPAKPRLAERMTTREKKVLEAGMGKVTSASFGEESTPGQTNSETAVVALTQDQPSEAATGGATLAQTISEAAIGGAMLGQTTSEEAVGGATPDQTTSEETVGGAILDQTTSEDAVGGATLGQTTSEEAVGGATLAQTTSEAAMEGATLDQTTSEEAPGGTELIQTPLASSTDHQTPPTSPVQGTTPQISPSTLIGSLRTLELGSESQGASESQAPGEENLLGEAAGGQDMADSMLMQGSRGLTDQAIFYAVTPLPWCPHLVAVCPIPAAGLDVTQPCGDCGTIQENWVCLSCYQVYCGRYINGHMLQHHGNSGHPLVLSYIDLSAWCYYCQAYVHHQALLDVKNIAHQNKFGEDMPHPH

HL-60 = assay: Antiproliferative activity against human HL60 cells after 48 hrs by cell titer-glo assay; assay type: functional, cell-based; settings: HL-60, 48 h
Jurkat = assay: Antiproliferative activity against human Jurkat JA16 cells after 48 hrs by cell titer-glo assay; assay type: functional, cell-based
K562 = assay: Antiproliferative activity against human K562 cells after 48 hrs by cell titer-glo assay; assay type: functional, cell-based; settings: K562, 48 h; in short: as §1
Mus musculus [3] = assay: Toxicity in FVB mouse assessed as effect on number of RBC at 50 mg/kg, po administered 5 times per week for 2 weeks (reference value: 7.7 +/- 0.1 10^6/mm^3); assay type: organism-based; set-up: dose 50 mg/kg, route oral; settings: in vivo, 336 h
In short: (§3)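 8-week-old FVB mice were housed specific-pathogen-free and randomly assigned, n = 3 per group. They received 50 mg/kg compound or vehicle alone by oral gavage, five times weekly for 2 weeks. Body weight and survival were monitored. Differential blood counts came from nonlethal retro-orbital bleeds before study (J-5), during study (J5) and at end point (J12). Values are means ± spread for n = 3.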

Mus musculus [4] = assay: Toxicity in FVB mouse assessed as effect on body weight at 50 mg/kg, po administered 5 times per week for 2 weeks; assay type: organism-based; set-up: dose 50 mg/kg, route oral; settings: in vivo, 336 h; in short: as §3
Mus musculus [5] = assay: Toxicity in FVB mouse assessed as effect on mean platelet volume at 50 mg/kg, po administered 5 times per week for 2 weeks (reference value: 8.8 +/- 0.1 microm^3); assay type: organism-based; set-up: dose 50 mg/kg, route oral; settings: in vivo, 336 h; in short: as §3
Mus musculus [6] = assay: Toxicity in FVB mouse assessed as mortality at 50 mg/kg, po administered 5 times per week for 2 weeks; assay type: organism-based; set-up: dose 50 mg/kg, route oral; settings: in vivo, 336 h
In short: (§4)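 8-week-old Fvb mice, SPF-housed in ventilated cages with acidified water, randomly assigned (n = 3 per group) to compound or solvent-only vehicle. Dosing was by oral gavage five times weekly for 2 weeks. Survival was monitored with body weight and blood counts during dosing, and deaths were also recorded during the month after treatment stopped.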

Mus musculus [7] = assay: Toxicity in FVB mouse assessed as mortality at 50 mg/kg, po administered 5 times per week for 2 weeks measured up to 1 month; assay type: organism-based; set-up: dose 50 mg/kg, route oral; settings: in vivo, 336 h; in short: as §4
Mus musculus [8] = assay: Toxicity in FVB mouse assessed as effect on mean cell volume of red cells at 50 mg/kg, po administered 5 times per week for 2 weeks (reference value: 43.9 +/- 0.5 microm^3); settings: in vivo, 336 h
Mus musculus [9] = assay: Toxicity in FVB mouse assessed as effect on number of platelets at 50 mg/kg, po administered 5 times per week for 2 weeks (reference value: 514 +/- 42.8 10^3/mm^3); assay type: organism-based; set-up: dose 50 mg/kg, route oral; settings: in vivo, 336 h; in short: as §3
Mus musculus [10] = assay: Toxicity in FVB mouse assessed as effect on hematocrit at 50 mg/kg, po administered 5 times per week for 2 weeks measured during test; assay type: organism-based; set-up: dose 50 mg/kg, route oral; settings: in vivo, 336 h; in short: as §3
Mus musculus [11] = assay: Toxicity in FVB mouse assessed as effect on number of RBC at 50 mg/kg, po administered 5 times per week for 2 weeks measured during test (reference value: 8.1 +/- 0.2 10^6/mm^3); assay type: organism-based; set-up: dose 50 mg/kg, route oral; settings: in vivo, 336 h; in short: as §3
Mus musculus [12] = assay: Toxicity in FVB mouse assessed as effect on mean platelet volume at 50 mg/kg, po administered 5 times per week for 2 weeks measured during test (reference value: 8.4 +/- 0.5 microm^3); assay type: organism-based; set-up: dose 50 mg/kg, route oral; settings: in vivo, 336 h; in short: as §3
Mus musculus [13] = assay: Toxicity in FVB mouse assessed as effect on number of platelets at 50 mg/kg, po administered 5 times per week for 2 weeks measured during test (reference value: 454 +/- 93 10^3/mm^3); assay type: organism-based; set-up: dose 50 mg/kg, route oral; settings: in vivo, 336 h; in short: as §3
Mus musculus [14] = assay: Toxicity in FVB mouse assessed as effect on number of WBC at 50 mg/kg, po administered 5 times per week for 2 weeks measured during test (reference value: 9.1 +/- 0.2 10^3/mm^3); assay type: organism-based; set-up: dose 50 mg/kg, route oral; settings: in vivo, 336 h; in short: as §3
Mus musculus [15] = assay: Toxicity in FVB mouse assessed as effect on number of WBC at 50 mg/kg, po administered 5 times per week for 2 weeks (reference value: 9.1 +/- 0.2 10^3/mm^3); assay type: organism-based; set-up: dose 50 mg/kg, route oral; settings: in vivo, 336 h; in short: as §3
Mus musculus [16] = assay: Toxicity in FVB mouse assessed as effect on mean cell volume of red cells at 50 mg/kg, po administered 5 times per week for 2 weeks measured during test (reference value: 43.7 +/- 0.4 microm^3); assay type: organism-based; set-up: dose 50 mg/kg, route oral; settings: in vivo, 336 h; in short: as §3
Mus musculus [17] = assay: Toxicity in FVB mouse assessed as effect on hematocrit at 50 mg/kg, po administered 5 times per week for 2 weeks; assay type: organism-based; set-up: dose 50 mg/kg, route oral; settings: in vivo, 336 h; in short: as §3
Mus musculus [18] = assay: Toxicity in FVB mouse assessed as effect on body weight at 50 mg/kg, po administered 5 times per week for 2 weeks measured during test; assay type: organism-based; set-up: dose 50 mg/kg, route oral; settings: in vivo, 336 h; in short: as §3
[19] = Therapeutic ratio, EC50 for human PBMC to EC50 for human 937 cells; settings: human PBMC versus human 937 cells

Chain of Histone deacetylase 1 (Homo sapiens) (Q13547 whole entry): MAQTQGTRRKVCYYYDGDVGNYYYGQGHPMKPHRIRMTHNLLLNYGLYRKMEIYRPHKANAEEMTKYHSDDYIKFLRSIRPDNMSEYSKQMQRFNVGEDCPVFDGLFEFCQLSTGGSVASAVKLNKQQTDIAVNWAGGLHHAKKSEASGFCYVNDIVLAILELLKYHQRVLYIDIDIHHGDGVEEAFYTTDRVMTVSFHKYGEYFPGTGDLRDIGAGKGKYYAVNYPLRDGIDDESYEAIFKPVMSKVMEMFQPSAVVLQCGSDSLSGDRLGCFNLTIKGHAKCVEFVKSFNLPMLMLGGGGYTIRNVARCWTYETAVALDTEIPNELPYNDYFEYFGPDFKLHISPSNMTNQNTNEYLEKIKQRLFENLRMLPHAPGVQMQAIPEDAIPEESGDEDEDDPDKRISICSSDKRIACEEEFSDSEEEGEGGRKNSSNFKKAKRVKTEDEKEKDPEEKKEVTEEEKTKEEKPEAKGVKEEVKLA

Row | Compound | EC50 (U-937) | EC50 (SK-BR-3) | EC50 (HT-29) | Activity [1] | Activity [2] | EC50 (HL-60) | EC50 (Jurkat) | EC50 (K562) | also measured
1 | O=C(CCCCCCC(=O)Nc1ccccc1Br)NO | 6.8 µM | 17.5 µM | 17 µM | – | – | – | – | – | –
2 | O=C(CCCCCCC(=O)Nc1ccccc1-c1ccccc1)NO | 14 µM | 73.5 µM | 27 µM | – | – | – | – | – | –
3 | CN(C)c1ccc(NC(=O)CCCCCCC(=O)NO)cc1 | 1.7 µM | 4.2 µM | 3.15 µM | Active | Active | – | – | – | –
4 | O=C(CCCCCCC(=O)Nc1cccc2cccnc12)NO | 26 µM | > 100 µM | > 100 µM | – | – | – | – | – | –
5 | O=C(CCCCCCC(=O)Nc1cccc(F)c1)NO | 0.5 µM | 1.9 µM | 1.4 µM | Active | Active | 1.25 µM | 0.64 µM | 2.4 µM | –
6 | O=C(CCCCCCC(=O)Nc1ccc(Cl)cc1)NO | 0.55 µM | 2.3 µM | 2.1 µM | Active | Active | 1.87 µM | 0.77 µM | 3.3 µM | –
7 | O=C(O)CCCCCCC(=O)NO | > 100 µM | > 100 µM | > 100 µM | – | – | > 100 µM | > 100 µM | > 100 µM | –
8 | O=C(CCCCCCC(=O)Nc1cccc(C(F)(F)F)c1)NO | 1.2 µM | 26 µM | 6.4 µM | – | – | – | – | – | –
9 | O=C(CCCCCCC(=O)Nc1ccccc1)NO [VORINOSTAT] | 0.82 µM | – | – | – | – | – | – | 2.2 µM | Activity (Mus musculus [3]): 7.6 10^6/mm3; Activity (Mus musculus [4]): 96.2%; Activity (Mus musculus [5]): 8.4 um3; Activity (Mus musculus [6]): Non-toxic; Activity (Mus musculus [7]): Non-toxic; Activity (Mus musculus [8]): 44.5 um3; Activity (Mus musculus [9]): 538 10^3/mm3; Activity (Mus musculus [10]): 36.5%; Activity (Mus musculus [11]): 8.3 10^6/mm3; Activity (Mus musculus [12]): 7.7 um3; Activity (Mus musculus [13]): 617 10^3/mm3; Activity (Mus musculus [14]): 5.9 10^3/mm3; Activity (Mus musculus [15]): 8.3 10^3/mm3; Activity (Mus musculus [16]): 44.1 um3; Activity (Mus musculus [17]): 33.7%; Activity (Mus musculus [18]): 94.9%
10 | O=C(CCCCCCC(=O)Nc1cc2ccc3cccc4ccc(c1)c2c34)NO | 0.3 µM | 1.2 µM | 1.4 µM | Active | Active | 0.35 µM | 0.18 µM | 0.8 µM | selectivity ratio [19]: 15
